31 compounds from ChEMBL document CHEMBL1795202, “An investigation of phenylthiazole antiflaviviral agents” (Bioorg Med Chem, 2011) can be followed below.

Activity calls are given as the source filed them. The calls are words filed in the database; no cut-off is given here.

In data set [1] the test system is Yellow fever virus. The data set is described as follows: microbe, parasite or virus in culture. The format is functional, organism-based. The note with it: BHK15, 36 h.
Data set [2] can be described thus: Therapeutic index, ratio of GI50 for uninfected BHK cells to EC50 for luciferase reporting full length Yellow fever virus. Format: cell-based. The note with it: hamster, read-out: TI. The method, boiled down: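 TI is GI50 in uninfected BHK cells (XTT, ~36 h) divided by EC50. EC50 was estimated by nonlinear regression against DMSO-treated infected cells.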
Data set [3] is described as follows: Toxicity against uninfected BHK cells assessed as growth inhibition incubated at 37 degC for 36 hrs by XTT assay. Format: cell-based, Mesocricetus auratus. Particulars: hamster. The method, boiled down:
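Confluent BHK-15 cells were exposed to serial dilutions of compound (DMSO stocks) for ~36 h at 37 °C, 5% CO2. Medium was then replaced, and XTT substrate was added for 2 h at 37 °C before reading OD450. Values were compared with 1% DMSO-treated cells to calculate GI50.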
(Tetrazolium assays rely on reduction of a dye to a coloured formazan, in cell work by metabolically active cells.)

For data set [4], the system named is Yellow fever virus. Nature of the data set: Antiviral activity against luciferase reporting full length Yellow fever virus infected in BHK15 cells assessed as reduction in virus infectivity ncubated at 50 uM at 37 degC for 36 hrs by luciferase reporter gene assay. The format is functional. Particulars: BHK15, 36 h. Background: In a reporter assay the amount or activity of a reporter protein is the signal.

The target of data set [5] is T1, Luciferin 4-monooxygenase (Luciola lateralis) (UniProt Q01158).
T1 sequence (whole entry): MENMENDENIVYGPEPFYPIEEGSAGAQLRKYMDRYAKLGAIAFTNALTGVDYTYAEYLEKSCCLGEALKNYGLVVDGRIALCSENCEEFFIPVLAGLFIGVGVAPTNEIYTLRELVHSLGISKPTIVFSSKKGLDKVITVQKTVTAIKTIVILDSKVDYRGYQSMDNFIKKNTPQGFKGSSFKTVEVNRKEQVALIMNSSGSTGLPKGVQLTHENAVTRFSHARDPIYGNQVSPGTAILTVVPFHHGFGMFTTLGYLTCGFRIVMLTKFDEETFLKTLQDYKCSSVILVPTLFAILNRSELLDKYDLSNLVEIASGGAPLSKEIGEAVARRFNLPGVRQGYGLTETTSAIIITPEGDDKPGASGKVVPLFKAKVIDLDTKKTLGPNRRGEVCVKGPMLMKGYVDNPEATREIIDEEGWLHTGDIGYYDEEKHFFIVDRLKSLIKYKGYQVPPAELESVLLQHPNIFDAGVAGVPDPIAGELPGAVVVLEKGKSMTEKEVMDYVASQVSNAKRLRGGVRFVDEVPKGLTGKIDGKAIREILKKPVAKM
The data set is described as follows: Inhibition of firefly luciferase expressed in BHK15 cells transfected with luciferase-pcDNA3 incubated at 37 degC for 20 hrs by luciferase reporter gene assay. Format: cell-based. Particulars: Aquatica lateralis. The method, boiled down:
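BHK-15 cells grown to confluency, transfected with firefly luciferase-pcDNA3 plasmid by Lipofectamine; complexes removed at 3 h and replaced with medium holding serial compound dilutions from DMSO stock; 37 °C, 5% CO2, 20 h. Cells lysed and luminescence read with firefly luciferase substrate; signal compared with 1% DMSO-treated cells. Controls: uninfected, infected, DMSO-treated.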

What is called EC50 is the concentration needed to bring the measured effect to its halfway point. Low readings indicate greater potency, high ones weaker potency. For orientation: GI50 means the concentration at which growth is held to half of that of the control. One may read the inhibition as the drop in the measured response relative to a control, in per cent. Consider `CCCCc1ccc(-c2nc(C)c(C(=O)SC)s2)cc1`, for which the EC50 in the data set on Yellow fever virus [1] stood at 45.6 µM. Also, the selectivity ratio in data set [2] is 1. Also, in data set [3], the GI50 at 36 h was 46.5 µM. Further, in the data set with Yellow fever virus [4], the inhibition at 50 µM is 94.1%.
As for `COC(=O)c1sc(-c2ccccc2F)nc1C`, the inhibition at 50 µM with Yellow fever virus [4] was less than 50%.
On to `COC(=O)c1sc(-c2ccccc2F)nc1C(Br)Br`, for which the inhibition at 50 µM with Yellow fever virus [4] was less than 50%.
Same read-out and setting: with `COC(=O)c1sc(-c2cccc(Br)c2)nc1C` the figure was less than 50%.
`Nc1ccccc1SCc1csc(-c2ccc(Cl)cc2)n1`: the selectivity ratio in data set [2] came out at 2. In addition, the GI50 at 36 h in data set [3] is 61 µM.
The compound `CCCCCc1ccc(-c2nc(C)c(C(=O)OC)s2)cc1` yielded an EC50 with Yellow fever virus [1] of 38.9 µM. The selectivity ratio in data set [2] was found to be 1.1. The GI50 at 36 h in data set [3] is 41.5 µM. For the same compound, in the data set with Yellow fever virus [4], the inhibition at 50 µM was 98.6%.
Consider `COC(=O)c1sc(Cc2ccccc2)nc1C`, for which the inhibition at 50 µM in the data set with Yellow fever virus [4] was -23.8%.
Consider `CCCCc1ccc(-c2nc(C)c(/C(C)=N/NC(=N)N)s2)cc1`, for which the inhibition result in data set [5] was “inactive”. The same compound returned an EC50 in the data set with Yellow fever virus [1] of 2.4 µM. Also, the selectivity ratio in data set [2] is 147. The GI50 at 36 h in data set [3] worked out at 353 µM. The inhibition at 50 µM in the data set with Yellow fever virus [4] was 99.2%.
For `COC(=O)c1sc(Cc2ccc(Cl)cc2)nc1C`, the inhibition at 50 µM with Yellow fever virus [4] is -6.5%.
For the compound `COC(=O)c1sc(-c2ccccc2)nc1C(Br)Br`, in the data set on Yellow fever virus [4], the inhibition at 50 µM was less than 50%.
As to `CCCCc1ccc(-c2nc(C)c(C(C)=O)s2)cc1`, the EC50 in the data set with Yellow fever virus [1] came out at 10.1 µM. The selectivity ratio in data set [2] came to 6. Besides, the concentration for 50% growth inhibition (GI50) at 36 h in data set [3] was 59.4 µM. In addition, the inhibition at 50 µM in the data set with Yellow fever virus [4] worked out at 99.8%.
Consider `COC(=O)c1sc(-c2ccccc2Br)nc1C`, for which the inhibition at 50 µM in the data set on Yellow fever virus [4] is less than 50%.
With `COC(=O)c1sc(-c2ccc(F)cc2)nc1C`, in the data set on Yellow fever virus [4], the inhibition at 50 µM is less than 50%.
Take `COC(=O)c1sc(-c2ccc(Cl)c(Cl)c2)nc1C(Br)Br`: the inhibition at 50 µM in the data set with Yellow fever virus [4] stood at 42.2%.
As to `COC(=O)c1sc(-c2ccccc2Br)nc1C(Br)Br`, the inhibition at 50 µM in the data set with Yellow fever virus [4] was less than 50%.
Regarding `COC(=O)c1sc(-c2ccc(OC)cc2)nc1C(Br)Br`, in the data set with Yellow fever virus [4], the inhibition at 50 µM was less than 50%.
In turn, `CCCCc1ccc(-c2nc(C)c(C(=O)O)s2)cc1` displayed an EC50 with Yellow fever virus [1] of 203 µM. Further, the GI50 at 36 h in data set [3] amounted to 366 µM. In the data set on Yellow fever virus [4], the inhibition at 50 µM worked out at 83.2%.
Consider `CCCc1ccc(-c2nc(C)c(C(=O)OC)s2)cc1`, for which, in the data set on Yellow fever virus [1], the EC50 stood at 34.3 µM. The selectivity ratio in data set [2] was 12. For the same compound, the concentration for 50% growth inhibition (GI50) at 36 h in data set [3] was found to be 499 µM. Further, the inhibition at 50 µM in the data set with Yellow fever virus [4] is 83.2%.
In the case of `COC(=O)c1sc(-c2ccccc2Cl)nc1C(Br)Br`, the inhibition at 50 µM in the data set with Yellow fever virus [4] was less than 50%.
Regarding `COC(=O)c1sc(-c2ccc(C(C)(C)C)cc2)nc1C`, the inhibition at 50 µM with Yellow fever virus [4] was less than 50%.
As for `COC(=O)c1sc(-c2ccc3ccccc3c2)nc1C(Br)Br`, the inhibition at 50 µM in the data set on Yellow fever virus [4] was found to be 26%.
As for `COC(=O)c1sc(-c2ccc(Br)cc2)nc1C(Br)Br`, the EC50 with Yellow fever virus [1] came out at 3.3 µM. In addition, in data set [2], the selectivity ratio was found to be 121. For the same compound, the 50% growth inhibitory concentration (GI50) at 36 h in data set [3] was found to be 408 µM. Besides, the inhibition at 50 µM with Yellow fever virus [4] was 81.9%.
Take `CCCCc1ccc(-c2nc(C)c(C(=O)OC)s2)cc1`: in the data set on Yellow fever virus [1], the 50% effective concentration (EC50) was determined as 2.8 µM. In data set [2], the selectivity ratio is 22. In data set [3], the GI50 at 36 h turned out to be 63.1 µM. Also, the inhibition at 50 µM in the data set with Yellow fever virus [4] amounted to 91.9%.
In the case of `COC(=O)c1sc(-c2ccc(F)cc2)nc1C(Br)Br`, the inhibition at 50 µM in the data set on Yellow fever virus [4] is less than 50%.
Regarding `COC(=O)c1sc(-c2ccc(Br)cc2)nc1C`, the inhibition at 50 µM with Yellow fever virus [4] was less than 50%.
With `COC(=O)c1sc(-c2ccccc2Cl)nc1C`, the inhibition at 50 µM in the data set with Yellow fever virus [4] is less than 50%.
Regarding `COC(=O)c1sc(-c2cccc(Br)c2)nc1C(Br)Br`, it took 26 µM to reach a half-maximal effect in the data set on Yellow fever virus [1] (EC50). In addition, the selectivity ratio in data set [2] was 1. Further, the concentration for 50% growth inhibition (GI50) at 36 h in data set [3] was found to be 26.5 µM. Besides, in the data set on Yellow fever virus [4], the inhibition at 50 µM turned out to be 93%.
In the case of `COC(=O)c1sc(-c2ccc(Cl)c(Cl)c2)nc1C`, the inhibition at 50 µM in the data set with Yellow fever virus [4] is -8.2%.
On to `COC(=O)c1sc(-c2ccccc2)nc1C`, for which the inhibition at 50 µM with Yellow fever virus [4] was less than 50%.
In the data set with Yellow fever virus [1], `COC(=O)c1sc(-c2ccc(C(F)(F)F)cc2)nc1C(Br)Br` had an EC50 of 10.6 µM. Further, the selectivity ratio in data set [2] amounted to 26. The GI50 at 36 h in data set [3] stood at 262 µM. The inhibition at 50 µM in the data set with Yellow fever virus [4] came to 91%.
`COC(=O)c1sc(-c2ccc(OC)cc2)nc1C`: in the data set with Yellow fever virus [4], the inhibition at 50 µM was less than 50%.
